In PMC5600292 (Biochimica et biophysica acta, 2017):
Read-outs that look alike come from different tables or passages of the source.

B1: FXIII V34: full-length recombinant FXIII-A V34 expressed in E. coli (protein, UniProt P00488 1-732, looked up)
chain: MSETSRTAFGGRRAVPPNNSNAAEDDLPTVELQGVVPRGVNLQEFLNVTSVHLFKERWDTNKVDHHTDKYENNKLIVRRGQSFYVQIDFSRPYDPRRDLFRVEYVIGRYPQENKGTYIPVPIVSELQSGKWGAKIVMREDRSVRLSIQSSPKCIVGKFRMYVAVWTPYGVLRTSRNPETDTYILFNPWCEDDAVYLDNEKEREEYVLNDIGVIFYGEVNDIKTRSWSYGQFEDGILDTCLYVMDRAQMDLSGRGNPIKVSRVGSAMVNAKDDEGVLVGSWDNIYAYGVPPSAWTGSVDILLEYRSSENPVRYGQCWVFAGVFNTFLRCLGIPARIVTNYFSAHDNDANLQMDIFLEEDGNVNSKLTKDSVWNYHCWNEAWMTRPDLPVGFGGWQAVDSTPQENSDGMYRCGPASVQAIKHGHVCFQFDAPFVFAEVNSDLIYITAKKDGTHVVENVDATHIGKLIVTKQIGGDGMMDITDTYKFQEGQEEERLALETALMYGAKKPLNTEGVMKSRSNVDMDFEVENAVLGKDFKLSITFRNNSHNRYTITAYLSANITFYTGVPKAEFKKETFDVTLEPLSFKKEAVLIQAGEYMGQLLEQASLHFFVTARINETRDVLAKQKSTVLTIPEIIIKVRGTQVVGSDMTVTVEFTNPLKETLRNVWVHLDGPGVTRPMKKMFREIRPNSTVQWEEVCRPWVSGHRKLIASMSSDSLRHVYGELDVQIQRRPSM
modifications: full-length

Key:
[1] = biological target: human recombinant thrombin W215A (Homo sapiens, UniProt P00734, W590A); conditions: cited from earlier work; for Km / kcat / kcat/Km: W215A IIa, mean ± SEM; for Km / kcat: SEM; for fold reduction of kcat/Km relative to WT thrombin: prior studies
[2] = biological target: human recombinant thrombin W215A/E217A (WE) (Homo sapiens, UniProt P00734, E592A/W590A); conditions: cited from earlier work; for Km / kcat / kcat/Km: WE (W215A/E217A) IIa, mean ± SEM; for Km / kcat: SEM; for fold decrease in Km relative to WT thrombin: WE thrombin
[3] = biological target: T1, human recombinant thrombin L99A (Homo sapiens, UniProt P00734, L459A); conditions: cited from earlier work; for Km / kcat / kcat/Km: L99A IIa, mean ± SEM; for Km / kcat: SEM
[4] = test system: human recombinant thrombin Y60aA; conditions: cited from earlier work; for Km / kcat / kcat/Km: Y60aA IIa, mean ± SEM; for Km / kcat: SEM; for fold decrease in kcat relative to WT thrombin / fold increase in Km relative to WT thrombin: Y60aA thrombin
[5] = biological target: T2, human recombinant thrombin I174A (Homo sapiens, UniProt P00734, I542A); conditions: cited from earlier work; for Km / kcat / kcat/Km: I174A IIa, mean ± SEM; for Km / kcat: SEM
[6] = biological target: T3, human recombinant thrombin wild-type (WT) (Homo sapiens, UniProt P00734); conditions: WT IIa, mean ± SEM, cited from earlier work; for Km / kcat: SEM
[7] = biological target: human recombinant thrombin W60dA (Homo sapiens, UniProt P00734, W413A); conditions: W60dA IIa, mean ± SEM, cited from earlier work; for Km / kcat: SEM
[8] = biological target: T1, human recombinant thrombin L99A; test: HPLC-based kinetic assay of FXIII AP hydrolysis, L99A thrombin; format: biochemical; conditions: L99A IIa, HPLC assay, pH 7.4, 25 °C, average of at least three independent experiments ± SEM
Outline: (§1)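 Synthetic Ac-/-NH2 FXIII (28–41) AP peptides (V34, L34, F34, W34, Y34) were used at 75–2500 µM final in 50 mM H3PO4, 100 mM NaCl, 0.1% PEG, pH 7.4, 25 °C. Recombinant human thrombin (6 nM–1 µM) started the reaction; aliquots were quenched with 12.5% H3PO4, keeping hydrolysis below 17% in 30 min. The (28–37) product was quantified by RP-HPLC against calibration curves. Initial velocities were fitted to V = Vmax/(1+Km/[S]), kcat taken from thrombin concentration, in triplicate.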

[9] = biological target: T3, human recombinant thrombin wild-type (WT); test: HPLC-based kinetic assay of thrombin-catalyzed hydrolysis of FXIII; format: biochemical; conditions: WT IIa, pH 7.4, 25 °C, average of at least three independent experiments ± SEM
Outline: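 Recombinant human thrombin hydrolysed acetylated, amidated FXIII (28–41) activation peptides with V, L, F, W or Y at position 34 (final 75–2500 µM). Reactions ran at 25 °C in 50 mM H3PO4, 100 mM NaCl, 0.1% PEG, pH 7.4, with 6 nM–1 µM thrombin, and kept <17% hydrolysis in 30 min. Timed aliquots were quenched with 12.5% H3PO4. The (28–37) product was quantified by C18 RP-HPLC against calibration curves, giving initial velocities. These were fit to V = Vmax/(1 + Km/[S]), and kcat came from thrombin concentration. Runs were in triplicate.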

[10] = biological target: T2, human recombinant thrombin I174A; test: HPLC-based kinetic assay of FXIII AP hydrolysis, I174A thrombin; format: biochemical; conditions: for kcat/Km / Km / kcat: I174A IIa, HPLC assay, pH 7.4, 25 °C, average of at least three independent experiments ± SEM; for Km / kcat: SEM
Outline: as §1

[11] = test system: WT recombinant human thrombin; test: Gel electrophoresis; format: biochemical; conditions: 1 µM FXIII variant, 30 nM thrombin, 37°C
Outline: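 Full-length FXIII-A V34X variants were expressed GST-tagged in E. coli BL21(DE3) Gold by auto-induction, then freed from the tag by on-column PreScission digestion. 1 µM variant was incubated with 30 nM WT recombinant human thrombin at 37°C. Aliquots were taken at 1–30 min, quenched with 6 µM PPACK plus reducing buffer, and frozen at −80°C. Samples ran on 8% SDS-PAGE with Coomassie stain; densitometry followed the 83 kDa intact and 79 kDa cleaved bands.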

Molecule | Km [1] [µM] | kcat [1] [s⁻¹] | kcat/Km [1] [M⁻¹ s⁻¹] | fold reduction of kcat/Km relative to WT thrombin ([1]; W215A thrombin) [fold] | Km [2] [µM] | kcat [2] [s⁻¹] | kcat/Km [2] [M⁻¹ s⁻¹] | Km [3] [µM] | kcat [3] [s⁻¹] | kcat/Km [3] [M⁻¹ s⁻¹] | fold decrease in kcat relative to WT thrombin ([3]; L99A thrombin) | Km [4] [µM] | kcat [4] [s⁻¹] | kcat/Km [4] [M⁻¹ s⁻¹] | Km [6] [µM] | kcat [6] [s⁻¹] | kcat/Km [6] [M⁻¹ s⁻¹] | Km [7] [µM] | kcat [7] [s⁻¹] | kcat/Km [7] [M⁻¹ s⁻¹] | also measured
Ac-TVELQGVVPRGVNL-NH2 [FXIII (28–41) V34 AP] | 2370 ± 372 | 5.53 ± 0.017 | 2300 ± 700 | 4 | 745 ± 98 | 0.117 ± 0.008 | 160 ± 20 | 2070 ± 414 | 0.89 ± 0.07 | 430 ± 100 | 3–4 fold | 678 ± 120 | 0.048 ± 0.0032 | 71 ± 13 | 298 ± 42 | 2.57 ± 0.005 | 8600 ± 1000 | 1380 ± 422 | 0.86 ± 0.046 | 630 ± 190 | fold decrease in kcat relative to WT thrombin [4]: 54 to 61 fold; fold increase in Km relative to WT thrombin [4]: 2 fold; Km [5]: 204 ± 36 µM; kcat [5]: 5.37 ± 0.01 s⁻¹; kcat/Km [5]: 26000 ± 100 M⁻¹ s⁻¹; fold increase in kcat relative to WT thrombin ([5]; I174A thrombin): 2 fold
Ac-TVELQGYVPRGVNL-NH2 [FXIII (28–41) Y34 AP] | – | – | – | – | – | – | – | – | – | – | – | – | – | – | – | – | – | – | – | – | kcat/Km [8]: 39000 ± 9800 M⁻¹ s⁻¹; Km ([8]; SEM): 347 ± 80 µM; kcat ([8]; SEM): 13.5 ± 1.4 s⁻¹; kcat/Km [9]: 4600 ± 900 M⁻¹ s⁻¹; Km ([9]; SEM): 484 ± 88 µM; kcat ([9]; SEM): 2.23 ± 0.18 s⁻¹; kcat/Km [10]: 3300 ± 2000 M⁻¹ s⁻¹; Km [10]: 349 ± 120 µM; kcat [10]: 1.17 ± 0.16 s⁻¹; fold decrease in Km relative to WT thrombin ([10]; I174A thrombin, current work): 1.4 fold; fold decrease in kcat relative to WT thrombin ([10]; I174A thrombin, current work): 2 fold
Ac-TVELQGLVPRGVNL-NH2 [FXIII (28–41) L34 AP] | 3620 ± 470 | 5.31 ± 0.002 | 1500 ± 200 | – | 142 ± 28 | 0.052 ± 0.003 | 370 ± 100 | 1930 ± 354 | 5.94 ± 0.02 | 3100 ± 200 | 3–4 fold | 696 ± 116 | 0.37 ± 0.012 | 530 ± 120 | 315 ± 42 | 22.9 ± 0.003 | 73000 ± 1200 | 1000 ± 201 | 5.07 ± 0.021 | 5100 ± 1000 | fold decrease in Km relative to WT thrombin [2]: 2 fold; fold advantage in kcat/Km relative to V34 ([3]; L99A thrombin): 7 fold; fold decrease in kcat relative to WT thrombin [4]: 54 to 61 fold; fold increase in Km relative to WT thrombin [4]: 2 fold; Km [5]: 1110 ± 247 µM; kcat [5]: 10.2 ± 0.04 s⁻¹; kcat/Km [5]: 9100 ± 2000 M⁻¹ s⁻¹; fold decrease in kcat relative to WT thrombin ([5]; I174A thrombin): 2 fold
Ac-TVELQGFVPRGVNL- NH2 [FXIII (28–41) F34 AP] | 437 ± 81 | 1.97 ± 0.14 | 4500 ± 900 | 3 | 190 ± 43 | 0.07 ± 0.007 | 360 ± 80 | 570 ± 125 | 2.71 ± 0.3 | 4800 ± 120 | 2 fold | – | – | – | 442 ± 93 | 6.27 ± 0.54 | 14000 ± 3000 | 435 ± 98 | 1.46 ± 0.15 | 3400 ± 800 | fold decrease in kcat relative to WT thrombin ([1]; W215A thrombin): 3 fold; fold decrease in Km relative to WT thrombin [2]: 2 fold; kcat/Km [10]: 6600 ± 690 M⁻¹ s⁻¹; Km [10]: 920 ± 88 µM; kcat [10]: 6.08 ± 0.25 s⁻¹
B1 | – | – | – | – | – | – | – | – | – | – | – | – | – | – | – | – | – | – | – | – | time at which cleavage started to be visible ([11]; SDS-PAGE): 2 min; cleavage of full-length FXIII by thrombin at 10 min ([11]; SDS-PAGE densitometry): 50%; time to full cleavage of full-length FXIII ([11]; SDS-PAGE densitometry): ~30 min
